According to ChEMBL document CHEMBL1122273, “5-sulfamoylorthanilic acids, a sulfonamide series with salidiuretic activity” (J Med Chem, 1983):
“And” between values parts separate entries of the source, which are not always exact repeats. Identical values can stand only once. The source made the active and inactive calls. The rule behind the calls is not given here.

Assays:
Canis familiaris [1] = test: Diuretic activity in the dog (2 animals/dose) at (dose 12.5 mg/Kg), when administered perorally; assay type: functional, Canis lupus familiaris, Urine
Procedure, shortened: (§1)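 Trained male beagles, fasted 24 h with tap water ad libitum. Bladder emptied by catheter, then 20 mL/kg tap water by stomach tube, with 4 mL/kg water at each hourly catheterization up to 8 h. The first 2 h of urine served as control. Oral dosing came after the second catheterization, and 1–6 h urine was pooled. Na⁺ and K⁺ were measured by flame photometry, Cl⁻ argentometrically, in mequiv/kg.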

Rattus norvegicus [2] = species on record: Rattus norvegicus; test: Saluretic activity in the rat measured as concentration of K+ in urine; assay type: functional
Procedure, shortened: (§2)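 Rats deprived of food 24 h, water ad libitum, dosed 50 mg/kg by stomach tube as suspension in 2% starch, no extra water load. Groups of three in diuresis funnels; urine over first 5 h collected. Na⁺ and K⁺ by flame photometry, Cl⁻ argentometrically; expressed as mequiv/kg.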

Rattus norvegicus [3] = species on record: Rattus norvegicus; test: Saluretic activity in the rat measured as concentration of chloride in urine; assay type: functional; procedure, shortened: as §2
Canis familiaris [4] = test: Diuretic activity in the dog (2 animals/dose) at (dose 1.56 mg/Kg), when administered perorally; assay type: functional, Canis lupus familiaris, Urine; procedure, shortened: as §1
Canis familiaris [5] = test: Saluretic activity in the dog measured as concentration of K+ in urinary excretion (2 animals/dose) at (dose mg/Kg, po); assay type: functional, Canis lupus familiaris, Urine
Procedure, shortened: (§3)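 Male beagles trained to rest on a table and to accept stomach tube and catheter. Food withdrawn 24 h before, tap water ad libitum. Bladder emptied by catheter, then 20 mL/kg tap water by stomach tube. Catheterized hourly up to 8 h with 4 mL/kg water orally each time; first 2 h urine served as control. Oral dosing after second catheterization. Pooled 1–6 h urine; Na⁺/K⁺ by flame photometry, Cl⁻ argentometrically.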

Canis familiaris [6] = test: It is the ratio, measured as saluretic activity in the dog as concentration of Na+ in urinary excretion (dose mg/Kg, po) to that of K; assay type: functional, Canis lupus familiaris, Urine; procedure, shortened: as §1
Canis familiaris [7] = test: It is the ratio, measured as saluretic activity in the dog as concentration of Cl- in urinary excretion (dose mg/Kg, po) to that of (Na++K+); assay type: functional, Canis lupus familiaris, Urine; procedure, shortened: as §1
Rattus norvegicus [8] = species on record: Rattus norvegicus; test: Saluretic activity in the rat measured as concentration of Na+ in urine; assay type: functional; procedure, shortened: as §2
Rattus norvegicus [9] = species on record: Rattus norvegicus; test: Diuretic activity in the rats, determined by a modified Lipschitz test; assay type: functional, Urine
Procedure, shortened: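 Modified Lipschitz test: rats deprived of water 24 h, grouped in threes of similar weight in diuresis funnels. Oral dose of 50 mg/kg, suspended in 2% starch solution, by stomach tube.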

Canis familiaris [10] = test: Sailuric activity in the dog measured as concentration of Cl - in urinary excretion (2 animals/dose) at (dose 6.25 mg/Kg, po); assay type: functional, Canis lupus familiaris, Urine
Procedure, shortened: (§4)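 Male beagles trained to the procedures, food withdrawn 24 h before, tap water ad libitum. Bladder emptied by catheter, then 20 mL/kg tap water by stomach tube, plus 4 mL/kg orally at each hourly catheterization up to 8 h. The first 2 h of urine served as control. Compound given orally after the second catheterization. Urine from 1–6 h post-dose pooled; Na⁺ and K⁺ by flame photometry, Cl⁻ argentometrically, in mequiv/kg.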

Canis familiaris [11] = test: Sailuric activity in the dog measured as concentration of Na+ in urinary excretion (2 animals/dose) at (dose 6.25 mg/Kg, po); assay type: functional, Canis lupus familiaris, Urine; procedure, shortened: as §4
Rattus norvegicus [12] = species on record: Rattus norvegicus; test: Effect on Urine flow in rats was evaluated
Rattus norvegicus [13] = species on record: Rattus norvegicus; test: Effect on (GFR) glomerular filtration rate in rats was evaluated
Canis familiaris [14] = test: Sailuric activity in the dog measured as concentration of K+ in urinary excretion (2 animals/dose) at (dose 0.78 mg/Kg, po); assay type: functional, Canis lupus familiaris, Urine; procedure, shortened: as §4
Canis familiaris [15] = test: Sailuric activity in the dog measured as concentration of Na+ in urinary excretion (2 animals/dose) at (dose 0.78 mg/Kg, po); assay type: functional, Canis lupus familiaris, Urine; procedure, shortened: as §4
Canis familiaris [16] = test: Diuretic activity in the dog (2 animals/dose) at (dose 6.25 mg/Kg), when administered perorally; assay type: functional, Canis lupus familiaris, Urine; procedure, shortened: as §1
Canis familiaris [17] = test: Sailuric activity in the dog measured as concentration of Cl - in urinary excretion (2 animals/dose) at (dose 0.78 mg/Kg, po); assay type: functional, Canis lupus familiaris, Urine; procedure, shortened: as §1
Canis familiaris [18] = test: Sailuric activity in the dog measured as concentration of K+ in urinary excretion (2 animals/dose) at (dose 6.25 mg/Kg, po); assay type: functional, Canis lupus familiaris, Urine; procedure, shortened: as §4
[19] = It is the ratio, measured as saluretic activity in the dog as concentration of Cl- in urinary excretion (dose 0.1 mg/Kg, po) to that of (Na++K+); assay type: functional, Urine; procedure, shortened: as §1
[20] = It is the ratio, measured as saluretic activity in the dog as concentration of Na+ in urinary excretion (dose 0.4 mg/Kg, po) to that of K; assay type: functional, Urine; procedure, shortened: as §1
Canis familiaris [21] = test: Saluretic activity in the dog measured as concentration of Cl - in urinary excretion (2 animals/dose) at (dose 0.4 mg/Kg, po); assay type: functional, Canis lupus familiaris, Urine; procedure, shortened: as §4
Canis familiaris [22] = test: It is the ratio, measured as saluretic activity in the dog as concentration of Na+ in urinary excretion (dose 1.56 mg/Kg, po) to that of K; assay type: functional, Canis lupus familiaris, Urine; procedure, shortened: as §1
Canis familiaris [23] = test: Saluretic activity in the dog measured as concentration of Cl - in urinary excretion (2 animals/dose) at (dose 6.25 mg/Kg, po); assay type: functional, Canis lupus familiaris, Urine; procedure, shortened: as §4
Canis familiaris [24] = test: Diuretic activity in the dog (2 animals/dose) at (dose 0.1 mg/Kg), when administered perorally; assay type: functional, Canis lupus familiaris, Urine; procedure, shortened: as §1
Canis familiaris [25] = test: Saluretic activity in the dog measured as concentration of Na+ in urinary excretion (2 animals/dose) at (dose 0.1 mg/Kg, po); assay type: functional, Canis lupus familiaris, Urine; procedure, shortened: as §3
Canis familiaris [26] = test: Saluretic activity in the dog measured as concentration of Cl - in urinary excretion (2 animals/dose) at (dose 1.56 mg/Kg, po); assay type: functional, Canis lupus familiaris, Urine; procedure, shortened: as §4
Rattus norvegicus [27] = test: Salidiuretic activity on the basis of the 50 mg/kg po rat assay; compound was highly active; assay type: functional, organism-based; parameters: dose 50 mg/kg; settings: Urine
Canis familiaris [28] = test: Saluretic activity in the dog measured as concentration of Na+ in urinary excretion (2 animals/dose) at (dose 1.56 mg/Kg, po); assay type: functional, Canis lupus familiaris, Urine; procedure, shortened: as §3
[29] = It is the ratio, measured as saluretic activity in the dog as concentration of Cl- in urinary excretion (dose 1.56 mg/Kg, po) to that of (Na++K+); assay type: functional, Urine; procedure, shortened: as §1
Canis familiaris [30] = test: Saluretic activity in the dog measured as concentration of K+ in urinary excretion (2 animals/dose) at (dose 1.56 mg/Kg, po); assay type: functional, Canis lupus familiaris, Urine; procedure, shortened: as §3
[31] = It is the ratio, measured as saluretic activity in the dog as concentration of Cl- in urinary excretion (dose 6.25 mg/Kg, po) to that of (Na++K+); assay type: functional, Urine; procedure, shortened: as §1
Canis familiaris [32] = test: Salidiuretic activity on the basis of the 1.56 mg/Kg po dog assay; compound was highly active; assay type: functional, organism-based; settings: Canis lupus familiaris; Urine
Canis familiaris [33] = test: Saluretic activity in the dog measured as concentration of Cl - in urinary excretion (2 animals/dose) at (dose 0.1 mg/Kg, po); assay type: functional, Canis lupus familiaris, Urine; procedure, shortened: as §4
Canis familiaris [34] = test: Saluretic activity in the dog measured as concentration of Na+ in urinary excretion (2 animals/dose) at (dose 6.25 mg/Kg, po); assay type: functional, Canis lupus familiaris, Urine; procedure, shortened: as §3
[35] = It is the ratio, measured as saluretic activity in the dog as concentration of Na+ in urinary excretion (dose 0.1 mg/Kg, po) to that of K; assay type: functional, Urine; procedure, shortened: as §1
[36] = It is the ratio, measured as saluretic activity in the dog as concentration of Cl- in urinary excretion (dose 0.4 mg/Kg, po) to that of (Na++K+); assay type: functional, Urine; procedure, shortened: as §1
Canis familiaris [37] = test: Saluretic activity in the dog measured as concentration of Na+ in urinary excretion (2 animals/dose) at (dose 0.4 mg/Kg, po); assay type: functional, Canis lupus familiaris, Urine; procedure, shortened: as §3
Canis familiaris [38] = test: Saluretic activity in the dog measured as concentration of K+ in urinary excretion (2 animals/dose) at (dose 6.25 mg/Kg, po); assay type: functional, Canis lupus familiaris, Urine; procedure, shortened: as §3
[39] = It is the ratio, measured as saluretic activity in the dog as concentration of Na+ in urinary excretion (dose 6.25 mg/Kg, po) to that of K; assay type: functional, Urine; procedure, shortened: as §1
Canis familiaris [40] = test: Saluretic activity in the dog measured as concentration of K+ in urinary excretion (2 animals/dose) at (dose 0.1 mg/Kg, po); assay type: functional, Canis lupus familiaris, Urine; procedure, shortened: as §4
Canis familiaris [41] = test: Saluretic activity in the dog measured as concentration of K+ in urinary excretion (2 animals/dose) at (dose 0.4 mg/Kg, po); assay type: functional, Canis lupus familiaris, Urine; procedure, shortened: as §4
Canis familiaris [42] = test: Diuretic activity in the dog (2 animals/dose) at (dose 0.4 mg/Kg), when administered perorally; assay type: functional, Canis lupus familiaris, Urine; procedure, shortened: as §1

NS(=O)(=O)c1cc(S(=O)(=O)[O-])c(NCc2ccco2)cc1Nc1ccccc1.[Na+]
Diuretic activity (Canis familiaris [1]): 49.4 ml kg-1 6hr-1 | Saluretic activity (Rattus norvegicus [2]): 0.7 m equiv 5hr-1 kg-1 | Saluretic activity (Rattus norvegicus [3]): 1.1 m equiv 5hr-1 kg-1 | Diuretic activity (Canis familiaris [4]): 32.3 ml kg-1 6hr-1 | Saluretic activity (Canis familiaris [5]): 0.18 m equiv 6hr-1 kg-1 and 0.45 m equiv 6hr-1 kg-1 | Saluretic activity (Canis familiaris [6]): 2.1 and 5 | Saluretic activity (Canis familiaris [7]): 1 and 1.1 | Saluretic activity (Rattus norvegicus [8]): 0.6 m equiv 5hr-1 kg-1 | Diuretic activity (Rattus norvegicus [9]): 0.6 mL/kg

NS(=O)(=O)c1cc(C(=O)O)c(NCc2ccco2)cc1Cl [FUROSEMIDE]
Saluretic activity (Canis familiaris [10]): 6.27 m equiv 6hr-1 kg-1 | Saluretic activity (Rattus norvegicus [2]): 2.6 m equiv 5hr-1 kg-1 | Saluretic activity (Rattus norvegicus [3]): 7.2 m equiv 5hr-1 kg-1 | Saluretic activity (Canis familiaris [11]): 5.54 m equiv 6hr-1 kg-1 | Volume (Rattus norvegicus [12]): 0.998 mL/min/kg | GFR (Rattus norvegicus [13]): 8.82 mL/min/kg | Saldiuretic activity (Canis familiaris [14]): 0.5 m equiv 6hr-1 kg-1 | Saluretic activity (Canis familiaris [15]): 1.37 m equiv 6hr-1 kg-1 | Diuretic activity (Canis familiaris [16]): 69 ml kg-1 6hr-1 | Saluretic activity (Canis familiaris [17]): 1.85 m equiv 6hr-1 kg-1 | Saluretic activity (Rattus norvegicus [8]): 4.8 m equiv 5hr-1 kg-1 | Diuretic activity (Rattus norvegicus [9]): 4.9 mL/kg | Saluretic activity (Canis familiaris [18]): 1.26 m equiv 6hr-1 kg-1

NS(=O)(=O)c1cc(S(=O)(=O)[O-])c(NCc2ccco2)cc1S(=O)(=O)C1CCCCC1.[Na+]
Ratio [19]: 1 | Ratio [20]: 4.5 | Saldiuretic activity (Canis familiaris [21]): 4.43 m equiv 6hr-1 kg-1 | Ratio (Canis familiaris [22]): 4.7 | Saldiuretic activity (Canis familiaris [23]): 6.83 m equiv 6hr-1 kg-1 | Diuretic activity (Canis familiaris [24]): 44.7 ml kg-1 6hr-1 | Saluretic activity (Rattus norvegicus [2]): 2.3 m equiv 5hr-1 kg-1 | Saluretic activity (Rattus norvegicus [3]): 9.1 m equiv 5hr-1 kg-1 | Diuretic activity (Canis familiaris [4]): 66.7 ml kg-1 6hr-1 | Saluretic activity (Canis familiaris [25]): 1.95 m equiv 6hr-1 kg-1 | Saldiuretic activity (Canis familiaris [26]): 6.15 m equiv 6hr-1 kg-1 | Saldiuretic activity (Rattus norvegicus [27]): Active | Diuretic activity (Canis familiaris [16]): 73.5 ml kg-1 6hr-1 | Saluretic activity (Canis familiaris [28]): 5.38 m equiv 6hr-1 kg-1 | Ratio [29]: 0.95 | Saldiuretic activity (Canis familiaris [30]): 1.14 m equiv 6hr-1 kg-1 | Ratio [31]: 1 | Saldiuretic activity (Canis familiaris [32]): Active | Saldiuretic activity (Canis familiaris [33]): 2.49 m equiv 6hr-1 kg-1 | Saluretic activity (Canis familiaris [34]): 5.5 m equiv 6hr-1 kg-1 | Ratio [35]: 3.7 | Ratio [36]: 1 | Saluretic activity (Rattus norvegicus [8]): 8.2 m equiv 5hr-1 kg-1 | Saluretic activity (Canis familiaris [37]): 3.71 m equiv 6hr-1 kg-1 | Diuretic activity (Rattus norvegicus [9]): 2.8 mL/kg | Saldiuretic activity (Canis familiaris [38]): 1.16 m equiv 6hr-1 kg-1 | Ratio [39]: 4.7 | Saldiuretic activity (Canis familiaris [40]): 0.53 m equiv 6hr-1 kg-1 | Saluretic activity (Canis familiaris [41]): 0.82 m equiv 6hr-1 kg-1 | Diuretic activity (Canis familiaris [42]): 59 ml kg-1 6hr-1
